Assay results taken from ChEMBL document CHEMBL1156926, “CoMFA analysis of tgDHFR and rlDHFR based on antifolates with 6-5 fused ring system using the all-orientation search (AOS) routine and a modified cross-validated r(2)-guided region selection (q(2)-GRS) routine and its initial application” (Bioorg Med Chem, 2010).
The source made the active and inactive calls. The calls are words filed in the database; no cut-off is given here.

Experiments:
[1] = biological target: T1, Bifunctional dihydrofolate reductase-thymidylate synthase (Toxoplasma gondii, UniProt Q07422); assay: Inhibition of Toxoplasma gondii DHFR by spectrophotometric assay
T1 sequence (Q07422 whole entry): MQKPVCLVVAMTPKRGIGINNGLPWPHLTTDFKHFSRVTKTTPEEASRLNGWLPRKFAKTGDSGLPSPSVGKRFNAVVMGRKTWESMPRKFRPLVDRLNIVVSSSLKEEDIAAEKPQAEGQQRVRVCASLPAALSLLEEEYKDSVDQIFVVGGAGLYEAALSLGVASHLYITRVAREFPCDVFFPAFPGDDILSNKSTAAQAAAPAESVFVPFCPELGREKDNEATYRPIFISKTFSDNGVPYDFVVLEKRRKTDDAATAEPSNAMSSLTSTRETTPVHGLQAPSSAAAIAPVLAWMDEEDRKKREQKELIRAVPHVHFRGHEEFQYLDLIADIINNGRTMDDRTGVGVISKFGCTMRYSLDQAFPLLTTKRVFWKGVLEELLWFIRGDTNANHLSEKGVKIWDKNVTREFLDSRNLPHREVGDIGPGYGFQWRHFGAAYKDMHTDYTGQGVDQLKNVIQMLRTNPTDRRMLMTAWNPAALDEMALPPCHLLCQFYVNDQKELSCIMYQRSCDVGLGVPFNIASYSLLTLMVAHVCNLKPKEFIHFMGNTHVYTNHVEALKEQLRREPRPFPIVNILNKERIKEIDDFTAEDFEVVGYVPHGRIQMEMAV

[2] = biological target: T2, Dihydrofolate reductase (Rattus norvegicus, UniProt Q920D2); assay: Inhibition of rat liver DHFR by spectrophotometric assay
T2 sequence (Q920D2 whole entry): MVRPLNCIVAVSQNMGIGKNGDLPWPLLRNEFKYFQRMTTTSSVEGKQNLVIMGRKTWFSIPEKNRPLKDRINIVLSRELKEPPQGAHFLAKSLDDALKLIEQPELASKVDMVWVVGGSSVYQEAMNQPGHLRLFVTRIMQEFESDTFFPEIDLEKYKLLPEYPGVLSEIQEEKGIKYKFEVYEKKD

[3] = biological target: T2, Dihydrofolate reductase; assay: Inhibition of rat liver DHFR using dihydrofolic acid substrate and NADPH cofactor by spectrophotometric assay
[4] = biological target: T1, Bifunctional dihydrofolate reductase-thymidylate synthase; assay: Inhibition of Toxoplasma gondii DHFR using dihydrofolic acid substrate and NADPH cofactor by spectrophotometric assay
[5] = test system: Toxoplasma gondii; assay: Antimicrobial activity against Toxoplasma gondii RH infected in BALB/c mouse assessed as mouse survival at 50 mg/kg, ip after 5 days; type: functional; details: route intraperitoneal
[6] = test system: Toxoplasma gondii; details: RH, 50 mg/kg
[7] = test system: Toxoplasma gondii; details: RH, 50 mg/kg; remark: listed apart in the source
[8] = test system: Toxoplasma gondii; assay: Antimicrobial activity against Toxoplasma gondii RH infected in BALB/c mouse assessed as reduction of parasite level at 50 mg/kg, ip relative to untreated control; type: functional; details: route intraperitoneal
In short: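 Female BALB/c mice (18-20 g) inoculated i.p. with 5 × 10³ cultured RH trophozoites. Treatment began 4 h after inoculation: 50 mg/kg/day i.p. (amount injected). Where folic acid was used, it was given in drinking water at 10 microgram/ml. Survival was recorded to day 5 and mice were harvested on day 6. Parasites in peritoneal exudate were counted per 1000x field (10 microliters spread over 1 cm²).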

[9] = biological target: T3, Dihydrofolate reductase (Rattus norvegicus) (UniProt Q920D2); details: 24.6 uM
T3 sequence (whole entry): T2 sequence (Q920D2 whole entry)

Structure (SMILES)	IC50 [1] [µM]	IC50 [2] [µM]	other results
Cc1[nH]c2nc(N)nc(N)c2c1Sc1ccccc1	81	> 33	
Cc1cc(C)cc(Sc2[nH]c3nc(N)nc(N)c3c2C)c1			IC50 [3]: 7.6 µM
Cc1[nH]c2nc(N)nc(N)c2c1Sc1ccc(Cl)cc1Cl	28.2	34.6	
CCn1c2ccccc2c2cc(N(C)Cc3coc4nc(N)nc(N)c34)ccc21	22.6	24.7	
Nc1nc(N)c2c(CSc3ccccc3-c3ccccc3)coc2n1	105	49	
Nc1nc(N)c2c(CNc3ccc4c(c3)C(O)c3ccccc3-4)coc2n1 (stereo unspecified)	63	> 13	
COc1ccc(OC)c(NCc2nc3c(N)nc(N)nc3[nH]2)c1		> 29	
Cc1[nH]c2nc(N)nc(N)c2c1Sc1cccc2c1CCCC2		40	
COc1ccc(OC)c(Sc2c(C)[nH]c3nc(N)nc(N)c23)c1	87	> 46	
Nc1nc(N)c2c(CCCc3cc(Cl)ccc3Cl)c[nH]c2n1		4.8	
Cc1c(Sc2cc(Cl)c(Cl)cc2Cl)[nH]c2nc(N)nc(N)c12			IC50 [3]: 3 µM; IC50 [4]: 212 nM
COc1ccc(OC)c(CCCc2c[nH]c3nc(N)nc(N)c23)c1		11.8	
Nc1nc(N)c2c(CSc3cccc(-c4ccccc4)c3)coc2n1	23	31	
Cc1[nH]c2nc(N)nc(N)c2c1Sc1cccc(Cl)c1		64	
Cc1[nH]c2nc(N)nc(N)c2c1Sc1ccc(Cl)cc1		37.4	
Cc1cccc(C)c1Sc1[nH]c2nc(N)nc(N)c2c1C.Cl			Survival [5]: 100%
Cc1cccc(C)c1Sc1[nH]c2nc(N)nc(N)c2c1C [listing 1 of 2 here]			inhibition [6]: Active; inhibition [7]: Active
Nc1nc(N)c2c(CCCc3ccc4c(c3)CCCC4)c[nH]c2n1		1.09	

Structure (SMILES)	IC50 [1] [µM]	IC50 [2] [µM]	other results
Nc1nc(N)c2c(CNc3ccc4c(c3)Cc3ccccc3-4)coc2n1		> 10	
Nc1nc(N)c2c(CSc3cccc4c3CCCC4)c[nH]c2n1	0.81	3	
COc1cc(CCCc2c[nH]c3nc(N)nc(N)c23)cc(OC)c1OC		4.8	
Nc1nc(N)c2c(CNc3cccc4c3CCCC4)c[nH]c2n1		59.3	
Nc1nc(N)c2c(CSc3ccc(Oc4ccccc4)cc3)coc2n1		65	
COc1ccc(-c2nc3nc(N)nc(N)c3[nH]2)c([N+](=O)[O-])c1OC		> 25	
Nc1nc(N)c2c(CNc3cccc4cc5ccccc5cc34)coc2n1		> 51	
Nc1nc(N)c2c(CCCc3ccc(OCc4ccccc4)cc3)c[nH]c2n1	1.6	0.66	
CCn1c2ccccc2c2cc(NCc3coc4nc(N)nc(N)c34)ccc21	4.5	12.6	
Nc1nc(N)c2c(CCCc3ccccc3)c[nH]c2n1	2.7	8.6	
Nc1nc(N)c2c(CSc3ccc4c(c3)CCCC4)c[nH]c2n1	9.2	82.9	
Cc1cccc(C)c1Sc1[nH]c2nc(N)nc(N)c2c1C [listing 2 of 2 here]			IC50 [3]: 0.388 µM; fold change (FC) [8]: >2; survival at 50 mg/kg ([5]; Toxoplasma gondii, RH, ip, 120 h): 100%
COc1cc(Sc2[nH]c3nc(N)nc(N)c3c2C)cc(OC)c1OC			IC50 [3]: > 24.6 µM; inhibition [9]: 12%
Nc1nc(N)c2c(CSc3ccc(-c4ccccc4)cc3)coc2n1	79	351	
Nc1nc(N)c2c(CSc3ccccc3Oc3ccccc3)coc2n1	38	18	
Nc1nc(N)c2c(CSc3cccc(Oc4ccccc4)c3)coc2n1	19	39	
Cc1c(Sc2ccc3ccccc3c2)[nH]c2nc(N)nc(N)c12			IC50 [3]: 8.1 µM; IC50 [4]: 1600 nM
